Square brackets hold non-standard residues; d marks the D form. Peptide text beside a SMILES is read from it. * marks the point of attachment. NMeF = CN[C@@H](Cc1ccccc1)C(=O)O; dNMeF = CN[C@H](Cc1ccccc1)C(=O)O; Tic = O=C(O)[C@@H]1Cc2ccccc2CN1; Cha = N[C@@H](CC1CCCCC1)C(=O)O; NMeL = CN[C@@H](CC(C)C)C(=O)O; dNMeL = CN[C@H](CC(C)C)C(=O)O; dNMeV = CN[C@@H](C(=O)O)C(C)C; NMeV = CN[C@H](C(=O)O)C(C)C; Orn = NCCC[C@H](N)C(=O)O; dAbu = CC[C@@H](N)C(=O)O; Abu = CC[C@H](N)C(=O)O; Cbz = O=C(OCc1ccccc1)*; Bn = c1ccc(C*)cc1; Sar = CNCC(=O)O
Experiments:
BXPC-3 = assay: Cytotoxicity against human BxPC3 cells after 56 hrs by [3H]thymidine uptake assay; format: functional
Summary of the method: (§1)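 Cells seeded at 2000–2500/well in DMEM with L-glutamine, 10% FBS and 1% penicillin-streptomycin. […] After 56 h, 3H-thymidine was added for 16 h more (72 h total), then cells were harvested and counted (CPM). Inhibition = 1 − CPM treated/DMSO; IC50 taken from curves, mean and SEM.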

[1] = Cytotoxicity against human PL45 cells after 56 hrs by [3H]thymidine uptake assay; format: functional; summary of the method: as §1

SMILES	growth inhibition (GI) (BXPC-3)	growth inhibition (GI) [1]
CC(C)C[C@@H]1NC(=O)[C@H](Cc2ccccc2)NC(=O)[C@@H](CO)NC(=O)[C@H](C(C)C)NC(=O)[C@H](CC(C)C)NC1=O (cyclo(FLLV[dS]))	25%	32%
CC[C@H]1NC(=O)[C@H](CC(C)C)NC(=O)[C@H](CC(C)C)NC(=O)[C@H](Cc2ccccc2)NC(=O)[C@H](CC(C)C)NC1=O (cyclo(FLL[dAbu]L))	17%	12%
CC(C)C[C@@H]1NC(=O)[C@H](Cc2ccccc2)NC(=O)[C@H](CC(C)C)NC(=O)[C@@H](Cc2ccccc2)NC(=O)[C@H](CC(C)C)NC1=O (cyclo(FLL[dF]L))	8%	33%
CC(C)C[C@@H]1NC(=O)[C@H](Cc2ccccc2)NC(=O)[C@@H](CC(C)C)N(C)C(=O)[C@@H](C(C)C)N(C)C(=O)[C@H](CC(C)C)NC1=O (cyclo(FLL[dNMeV][dNMeL]))	0%	22%
CC(C)C[C@@H]1NC(=O)[C@H](Cc2ccccc2)NC(=O)[C@H](CC(C)C)NC(=O)[C@@H](CO)NC(=O)[C@H](CC(C)C)NC1=O (cyclo(FLL[dS]L))	22%	25%
CC(C)C[C@@H]1NC(=O)[C@H](C(C)C)NC(=O)[C@H](CC(C)C)N(C)C(=O)[C@H](CC(C)C)NC(=O)[C@H](Cc2ccccc2)NC1=O (cyclo(FL[NMeL]VL))	52%	23%
CC(C)[C@@H]1NC(=O)[C@H](Cc2ccccc2)NC(=O)[C@@H](COCc2ccccc2)NC(=O)[C@H](C(C)C)NC(=O)[C@H](C(C)C)NC1=O (cyclo(FVVV[dS](Bn)))	17%	28%
CC(C)[C@@H]1NC(=O)[C@H](Cc2ccccc2)NC(=O)[C@@H](CO)NC(=O)[C@H](C(C)C)NC(=O)[C@H](C(C)C)NC1=O (cyclo(FVVV[dS]))	13%	7%
CC[C@H]1NC(=O)[C@H](C(C)C)NC(=O)[C@H](C(C)C)NC(=O)[C@H](Cc2ccccc2)NC(=O)[C@H](C(C)C)NC1=O (cyclo(FVV[dAbu]V))	26%	32%
CC(C)[C@@H]1NC(=O)[C@H](Cc2ccccc2)NC(=O)[C@H](C(C)C)NC(=O)[C@@H](COCc2ccccc2)NC(=O)[C@H](C(C)C)NC1=O (cyclo(FVV[dS](Bn)V))	15%	0%
CC(C)[C@@H]1NC(=O)[C@H](Cc2ccccc2)NC(=O)[C@H](C(C)C)NC(=O)[C@@H](CO)NC(=O)[C@H](C(C)C)NC1=O (cyclo(FVV[dS]V))	20%	18%
CC(C)[C@@H]1NC(=O)[C@H](Cc2ccccc2)NC(=O)[C@H](C(C)C)NC(=O)[C@@H](C(C)C)NC(=O)[C@H](C(C)C)NC1=O (cyclo(FVV[dV]V))	11%	25%
CC(C)C[C@@H]1NC(=O)[C@H](C(C)C)NC(=O)[C@H](CCCCNC(=O)OCc2ccccc2)NC(=O)[C@H](CC(C)C)N(C)C(=O)[C@H](Cc2ccccc2)NC1=O (cyclo(F[NMeL]K(Cbz)VL))	35%	36%
CC(C)C[C@@H]1NC(=O)[C@H](C(C)C)NC(=O)[C@H](CCCCN)NC(=O)[C@H](CC(C)C)N(C)C(=O)[C@H](Cc2ccccc2)NC1=O (cyclo(F[NMeL]KVL))	11%	9%
CC(C)C[C@@H]1NC(=O)[C@H](C(C)C)N(C)C(=O)[C@H](CC(C)C)NC(=O)[C@H](CC(C)C)N(C)C(=O)[C@H](Cc2ccccc2)NC1=O (cyclo(F[NMeL]L[NMeV]L))	0%	0%
CC(C)C[C@@H]1NC(=O)[C@H](CC(C)C)N(C)C(=O)[C@H](Cc2ccccc2)NC(=O)[C@H](CC(C)C)N(C)C(=O)[C@H](C(C)C)N(C)C1=O (cyclo(F[NMeL]L[NMeV][NMeL]))	0%	0%
CC(C)C[C@@H]1NC(=O)CN(C)C(=O)[C@H](Cc2ccccc2)NC(=O)[C@H](C(C)C)NC(=O)[C@@H](C(C)C)NC1=O (cyclo(F[Sar]L[dV]V))	22%	0%

SMILES	growth inhibition (GI) (BXPC-3)	growth inhibition (GI) [1]
CC(C)C[C@@H]1NC(=O)[C@H](C(C)C)NC(=O)[C@H](CC(C)C)N(C)C(=O)[C@@H](CC(C)C)NC(=O)[C@H](Cc2ccccc2)NC1=O (cyclo(F[dL][NMeL]VL))	71%	25%
CC(C)C[C@@H]1NC(=O)[C@@H](Cc2ccccc2)NC(=O)[C@@H](CC(C)C)NC(=O)[C@@H](C(C)C)NC(=O)[C@H](CCCCNC(=O)OCc2ccccc2)NC1=O (cyclo(K(Cbz)[dV][dL][dF]L))	38%	12%
CC(C)C[C@@H]1NC(=O)[C@@H](Cc2ccccc2)NC(=O)[C@@H](CC(C)C)NC(=O)[C@@H](C(C)C)NC(=O)[C@H](CCCCN)NC1=O (cyclo(K[dV][dL][dF]L))	28%	0%
CC(C)C[C@@H]1NC(=O)[C@H](CC(C)C)NC(=O)[C@@H]2Cc3ccccc3CN2C(=O)[C@H](CC(C)C)NC(=O)[C@H](C(C)C)NC1=O (cyclo(LLVL[Tic]))	54%	35%
CC(C)C[C@@H]1NC(=O)[C@H](CC(C)C)NC(=O)[C@@H](Cc2c[nH]c3ccccc23)NC(=O)[C@H](CC(C)C)NC(=O)[C@H](C(C)C)NC1=O (cyclo(LLVL[dW]))	30%	18%
CC(C)C[C@@H]1NC(=O)[C@H](CC(C)C)NC(=O)[C@@H](Cc2ccc(O)cc2)NC(=O)[C@H](CC(C)C)NC(=O)[C@H](C(C)C)NC1=O (cyclo(LLVL[dY]))	35%	11%
CC(C)C[C@@H]1NC(=O)[C@H](C(C)C)NC(=O)[C@H](CCCN)NC(=O)[C@H](CC(C)C)NC(=O)[C@@H](Cc2ccc(O)cc2)NC1=O (cyclo(L[Orn]VL[dY]))	0%	0%
CC(C)C[C@@H]1NC(=O)[C@@H](Cc2ccccc2)NC(=O)[C@H](C(C)C)NC(=O)[C@@H](CC(C)C)NC(=O)[C@@H](CC(C)C)NC1=O (cyclo(L[dL][dL]V[dF]))	23%	21%
CC[C@@H]1NC(=O)[C@H](CC(C)C)NC(=O)[C@H](CC(C)C)NC(=O)[C@H](Cc2ccccc2)NC(=O)[C@H](CC(C)C)NC1=O (cyclo([Abu]LFLL))	0%	0%
CC[C@@H]1NC(=O)[C@H](CC(C)C)NC(=O)[C@H](CC(C)C)NC(=O)[C@H](Cc2ccccc2)NC(=O)[C@@H](CC(C)C)NC1=O (cyclo([Abu][dL]FLL))	34%	23%
CC(C)[C@@H]1NC(=O)[C@H](CC2CCCCC2)NC(=O)[C@H](CO)NC(=O)[C@H](Cc2ccccc2)NC(=O)[C@@H](Cc2ccccc2)N(C)C1=O (cyclo([Cha]V[dNMeF]FS))	34%	11%
CC(C)C[C@@H]1NC(=O)[C@H](Cc2ccccc2)NC(=O)[C@H](CC(C)C)NC(=O)[C@@H](C(C)C)N(C)C(=O)[C@H](CC2CCCCC2)NC1=O (cyclo([Cha][dNMeV]LFL))	49%	30%
CC(C)C[C@@H]1NC(=O)[C@H](CC(C)C)NC(=O)[C@H](Cc2ccccc2)N(C)C(=O)[C@H](CC(C)C)NC(=O)[C@H](C(C)C)NC1=O (cyclo([NMeF]LLVL))	33%	30%
CC(C)C[C@@H]1C(=O)N[C@H](Cc2ccccc2)C(=O)N[C@H](CC(C)C)C(=O)N[C@H](CC(C)C)C(=O)N[C@H](C(C)C)C(=O)N1C (cyclo([dF][dL][dL][dV][dNMeL]))	30%	11%
CC(C)C[C@@H]1C(=O)N[C@H](CC(C)C)C(=O)N(C)[C@H](C(C)C)C(=O)N[C@H](CC(C)C)C(=O)N[C@H](Cc2ccccc2)C(=O)N1C (cyclo([dF][dNMeL][dL][dNMeV][dL]))	25%	0%
CC(C)C[C@@H]1NC(=O)[C@H](C(C)C)NC(=O)[C@H](CC(C)C)N(C)C(=O)[C@@H](CC(C)C)NC(=O)[C@@H](Cc2ccccc2)NC1=O (cyclo([dL][NMeL]VL[dF]))	58%	59%

From ChEMBL document CHEMBL1154122, “A comprehensive study of Sansalvamide A derivatives: The structure-activity relationships of 78 derivatives in two pancreatic cancer cell lines” (2009)
